Data reported in ChEMBL document CHEMBL5104207, “Synthesis, biological evaluation and computational studies of pyrazole derivatives as Mycobacterium tuberculosis CYP121A1 inhibitors” (RSC Med Chem, 2022).
Converted amounts (≈) assume the structure as drawn.

Test system: Mycobacterium tuberculosis
Experiment: Antimycobacterial activity against Mycobacterium tuberculosis H37Rv assessed as inhibition of bacterial growth for 5 weeks by spot culture growth inhibition assay
Type: functional
Settings: 840 h
How it was run: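 M. tuberculosis H37Rv grown shaking at 37 °C in 7H9 with 0.5% glycerol, 10% OADC and 0.025% Tween 80 to OD 1, then diluted 1:100 and 2 µL spotted. Wells hold 7H10 agar with 0.5% glycerol and 10% OADC plus compound, two-fold serial dilutions in DMSO from 150 μg mL-1. Plates used within 24 h. Incubated 37 °C for five weeks, then MIC90 recorded.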

## CC(C)Oc1ccc(-c2nn(-c3ccc(Cl)cc3)cc2Cn2ccnc2)cc1
  MIC90: 15.3 µM (≈ 6.01 µg/mL)
